An excerpt weighted towards active compounds, which were near 12% of everything screened.
Lmaj promast: Leishmania major promastigote growth inhibition. inhibition, % at 10 µM. hit rate 9% among 200,000. Leishmania major promastigotes, resazurin fluorescence viability; in the data active = inhibition above about 50%;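 also: promastigotes grown with compound for 44 hours at 28 °C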
Autophagy mod: alters autophagy in cells; calls only at 10 µM (by protocol); AID 463193; MEF GFP-LC3 puncta imaging; test concentration mostly 10 µM; hit rate 0.98% among 190,000;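 active = percentage of spot-positive cells more than 3 SD above its plate mean, without a fluorescence outlier flag or 80% toxicity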;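 also: spot-positive cell cutoff set from DMSO-treated cells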
Dynein cargo inh: blocks dynein driven cargo transport along microtubules; hit rate 0.47% among 220,000; 3617.4 mouse cells, GR-EGFP nuclear translocation imaging; test concentration mostly 20 µM; stimulated with dexamethasone, 1 µM; stronger effect = lower value; z-score, hits read low;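 active = plate z-score of nuclear minus cytoplasmic receptor signal below a set negative limit, without overly bright fluorescence or cell loss, cut at about -3.5 in these data, passing the limit was not always enough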;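 also: z-score of nuclear minus cytoplasmic ring GR-EGFP intensity difference per well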
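Also added: dexamethasone, 1.0 µM final. Medium: tet-free, stripped-serum medium. Detection: fixed, Hoechst-stained cells imaged at 10x for EGFP. Read-out: nuclear-to-cytoplasmic GR-EGFP distribution per well. Times: induction 48 h, compound 1 h, agonist 30 min.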
MT stabilize HCS: microtubule stabilization, imaging screen; HeLa tubulin immunostaining HCS, 24 h; share of cells brighter than vehicle mean+2SD; % tubulin-high responders, % at 10 µM; hit rate 0.83% among 200,000;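 active = plate Z-score above 3 for both tubulin-high and condensed-nucleus cell shares, with cell loss under 80%, at 10 µM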;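 also: anti alpha tubulin signal scored within the nucleus-defined area of each cell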
CHOP inh: blocks CHOP induction under ER stress; CHO-K1 CHOP-promoter luciferase, tunicamycin-induced, 15-18 h; inhibition, % at 10 µM; hit rate 3.8% among 220,000; AID 2732;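 active = compounds that reduced the stress-induced luciferase reporter signal by more than about 70% of percent inhibition, limit read from the data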;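 also: 0% = tunicamycin plus vehicle and 100% = wells without tunicamycin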
b-catenin transl: beta-catenin nuclear translocation modulation; HeLa beta-catenin nuclear translocation, immunofluorescence imaging; nuclear translocation activity, % at 5 µM; hit rate 0.3% among 190,000; AID 1665;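 active = nuclear translocation activity above 50% at 5 µM, with a well cell count of 50 or more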;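 also: per-cell ratio of nuclear to cytoplasmic median beta-catenin stain intensity; plate controls were DMSO negative control for no effect and GSK-3 inhibitor IX positive control for full effect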
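Read-out: Nuclear/cytoplasmic beta-catenin signal ratio, % activation | Assay system: Human HeLa cell line | Times: 24 h compound exposure at 37°C, 5% CO2 | Signal: Fluorescence imaging of beta-catenin antibody stain plus DAPI | Dosing: 5 µM primary, 0.02–20 µM confirmation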
Numbers without * were called inactive; i = inactive; x = no result shown; + = active, no number.

SMILES	Lmaj promast	Autophagy mod	Dynein cargo inh	MT stabilize HCS	CHOP inh	b-catenin transl
Cc1cc(O)ccc1NC(=O)c1ccccc1	-3	x	0.34	2	-18	-2
CC(CC(=O)O)CC(=O)Nc1nncs1 (centres undefined)	x	x	1.8	x	-16	0
CS(=O)(=O)NCCNC(=O)c1cc(OCC(F)(F)F)ccc1OCC(F)(F)F	-1	i	0.036	3	22	-4
CCCC(=O)Nc1sc2c(c1C(=O)OCC)CC(C)(C)OC2	25	i	-0.16	2	-11	0
O=c1[nH]c(CSc2ncnc3sccc23)nc2cc(C(F)(F)F)ccc12	x	x	1	x	89*	0
Cc1nn(C)c(C)c1/C=N/NC(=O)C(C)(C)Oc1ccc(Cl)cc1	-6	i	-0.88	2	7	-3
COC(=O)/C=C1/N/C(=N\c2nc(C)cc(C)n2)N(c2ccccc2)C1=O	3	i	-0.68	3	-6	-2
CC1=C(C(=O)OCC2CCCO2)C(c2ccc(Cl)cc2)NC(=O)N1 (centres undefined)	-5	i	-0.36	3	-5	-1
Cc1ccc(/C=C/C2=NN(Cc3ccccc3Cl)C(=O)CC2)cc1	-1	i	4.6	2	74*	3
Cn1cccc1/C=N/NC(=O)c1cc(-c2cccs2)nc2ccccc12	56*	i	-0.14	17*	3	17
CCN(Cc1ccccc1)c1ccc(/C=N/NC(=O)c2cccc(S(=O)(=O)N3CCOCC3)c2)cc1	91*	i	-0.81	6	46	x
COc1ccc(-n2c(C)cc(C)c(C(C)=O)c2=S)cc1	-1	i	0.23	7	-12	x
O=C(NCCCOc1cccc(CN2CCCCC2)c1)c1ccc(Cl)c(Cl)c1	66*	i	-0.8	3	15	-1
OC(COc1ccccc1)CN1CCN(Cc2ccc3c(c2)OCO3)CC1 (centres undefined)	85*	i	-0.26	3	12	1
O=C(Nc1ccccc1)N1CCCC1	97*	i	1.1	1	16	x
c1ccc(-c2nc(NCc3ccco3)c3ccccc3n2)nc1	100*	i	-0.53	2	66	0
CCn1nc(C)c(Br)c1C(=O)Sc1ccccc1Cl	x	x	-2.4	x	-39	-2
CCOc1cc(NC(=O)C2CCCCC2)c(OCC)cc1NC(=O)c1ccco1	-1	i	2.6	3	84*	0
Cc1cccc(C)c1N(CC(=O)Nc1cc(Cl)ccc1Oc1ccccc1)S(C)(=O)=O	10	i	0.38	2	47	-4
Cc1cccn2c(=O)c3cc(C#N)c(=NC(=O)c4ccncc4)n(CCCOC(C)C)c3nc12	61*	i	-0.72	2	-39	-4
COc1cc(/C=C2\SC(=Nc3ccc(N4CCOCC4)cc3)N(C)C2=O)ccc1OC(C)C(=O)O (centres undefined)	-1	i	0.24	2	22	12
O=C(C1CCCO1)N1CCN(C(=S)Nc2ccc(F)cc2)CC1 (centres undefined)	56*	i	0.9	2	24	0
COCCN1CCC(CNCc2cn(-c3cc(C)ccc3C)nc2-c2ccccc2)C1 (centres undefined)	100*	i	-0.36	x	31	2
Nc1ccc(C(=O)OCc2nc3cc4ccccc4cc3[nH]2)cc1	63*	i	-0.4	6	-2	5
C(=N\Nc1nc(N2CCCCCC2)nc(N2CCCCCC2)n1)/c1ccccc1	61*	i	0.7	2	42	-2
SMILES	Lmaj promast	Autophagy mod	Dynein cargo inh	MT stabilize HCS	CHOP inh	b-catenin transl
CC(=O)C1=NN(c2ccccc2)C(c2ccc3c(c2)OCO3)N1c1ccccc1 (centres undefined)	10	i	-0.34	1	14	-4
Cc1ccc(-c2nn3c(C)nnc3c3ccccc23)cc1S(=O)(=O)N1CCN(CCO)CC1	20	+	0.18	2	22	-1
O=C(CCCc1ccccc1)N1CCc2ccccc21	-5	i	-0.94	1	43	-6
CCC(=O)N1CCc2cc(S(=O)(=O)CCC(=O)Nc3ccc(OC)c(OC)c3)ccc21	0	i	0.61	3	5	-2
COc1ccc(N(CC(=O)Nc2cccc(N(C)S(C)(=O)=O)c2)S(=O)(=O)c2ccc(F)cc2)cc1	x	x	-0.59	x	-16	0
CC(NC(=O)/C(=C/c1cccc([N+](=O)[O-])c1)NC(=O)c1ccco1)C(=O)O (centres undefined)	55*	i	-0.71	3	8	2
COc1ccccc1C(O)(C(=O)NN(C)c1ccccc1)c1ccccc1OC	-5	i	-1.1	3	8	-2
CCc1ccc(-c2csc(NC(=O)C3CC(=O)N(c4ccc5c(c4)OCCO5)C3)n2)cc1 (centres undefined)	98*	i	0.46	10	85*	x
COc1ccc(Nc2cnn(-c3nc4ccccc4s3)c(=O)c2Cl)cc1	51*	i	-3.1	3	75*	-1
Cc1cc(C)cc(NC(=S)N2CCC(N(C)CC3CCCO3)CC2)c1 (centres undefined)	67*	i	-0.56	2	10	0
Cc1ccsc1C1NC(=O)c2c(sc3c2CCN(C)C3)N1 (centres undefined)	88*	i	-0.6	3	30	-6
CC1(C)CCC2=C(O1)c1ccccc1C(=O)C2=O	x	x	x	x	4	x
OC(CNCc1ccccc1C(F)(F)F)C(F)(F)F (centres undefined)	4	i	2.7	4	-11	-4
CC1=CC2=NC(=O)/C(=C\c3cccn3CCOc3cc(C)ccc3C)C(=N)N2O1	53*	i	0.29	14	45	2
Cc1noc(C)c1COC(=O)Cc1ccc(Cl)c(Cl)c1	-4	i	-0.47	2	30	-4
CCN(CC(=O)Nc1ccccc1SC)Cc1nc2ccccc2c(=O)[nH]1	x	x	-1.1	x	-5	2
CCc1ccc(C2C3=C(CCCC3=O)OC3=C2C(=O)CCC3)cc1	-7	i	-0.26	3	40	1
C/C(=N\NC(=O)c1ccc(F)cc1)c1cccc(NC(=O)c2ccco2)c1	67*	i	1.2	3	-43	-1
Cc1ncc(CN2CCC(CO)(CCOc3ccccc3)CC2)s1	x	x	-0.52	x	2	2
O=C(N/N=C/c1ccc([N+](=O)[O-])o1)c1ccc(O)cc1	100*	i	0.81	2	26	x
CCc1nnc(NC(=O)CSc2nnc(CSc3nc(C)cc(C)n3)n2CC)s1	-3	i	2.1	4	x	x
CCCN1C2CCCC1CC(NC(=S)Nc1cccc(C)c1C)C2 (centres undefined)	x	x	-0.69	x	-2	2
O=C(Cn1c(=O)oc2cc(S(=O)(=O)N3CCCC3)ccc21)NC1CCCc2ccccc21 (centres undefined)	100*	i	-0.48	4	46	-2
N=c1c2c(n(Cc3ccc(F)cc3)c3c1CCC3)CCCC2	99*	i	-0.68	2	12	3

Screening results as filed in PubChem.
